From PubChem BioAssay
MC4R antag cAMP – blocks human MC4R cAMP signaling; hit rate 0.48% among 360,000; P32245; AID 540295; MC4R-expressing cells, MTII-stimulated cAMP, LANCE TR-FRET; inhibition, % at 6.5 µM;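 active means inhibition above its plate's cutoff, the mean of tested wells on that plate plus 3 SD, cut at about 29% in these data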
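Assay system: U2OS cells stably expressing human melanocortin 4 receptor (MC4R) / Dosing: 6.5 µM / Timing: compound 30 min, challenge 1 h, detection 1 h / Measured by: Eu-cAMP/anti-cAMP TR-FRET, emission 671 nm / Replicates: singlicate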
GAA850 FXN act – increases GAA850 frataxin promoter reporter activity. hit rate 0.56% among 360,000. HEK293 lucGAA850 FXN promoter luciferase reporter, 24 h; percent of 10 µM SAHA response. AID 540364. activation, % at 6 µM;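 active means activation above the average of all compounds screened plus 3 SD, cutoff fixed separately per campaign, cut at about 7.5% in these data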
HTR2A ag – agonists of mouse serotonin 5-HT2A receptor (HTR2A) | activation, % at 7.6 µM | hit rate 0.66% among 360,000 | CHO-K1 mHTR2A beta-arrestin complementation, luminescence; percent of 30 µM serotonin response | P35363;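 active means activation above a run cutoff, the mean activation of all tested compounds plus 3 SD, cut at about 14% in these data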
Target sequence (P35363 whole entry, looked up): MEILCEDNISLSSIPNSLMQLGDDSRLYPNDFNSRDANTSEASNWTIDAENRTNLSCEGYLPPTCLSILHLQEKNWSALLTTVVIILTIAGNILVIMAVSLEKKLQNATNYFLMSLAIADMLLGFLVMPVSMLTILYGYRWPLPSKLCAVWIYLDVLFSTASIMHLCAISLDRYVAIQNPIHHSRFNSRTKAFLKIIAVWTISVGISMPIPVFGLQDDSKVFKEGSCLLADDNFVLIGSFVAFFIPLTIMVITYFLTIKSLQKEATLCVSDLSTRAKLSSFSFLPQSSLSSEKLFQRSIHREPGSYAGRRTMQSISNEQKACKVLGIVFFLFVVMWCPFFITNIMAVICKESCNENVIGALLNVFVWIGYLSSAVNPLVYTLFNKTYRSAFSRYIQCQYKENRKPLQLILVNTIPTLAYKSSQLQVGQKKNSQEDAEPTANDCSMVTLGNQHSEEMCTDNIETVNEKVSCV
MC4R ag barr – agonists of human melanocortin 4 receptor (MC4R) beta-arrestin; P32245; U2OS MC4R beta-arrestin complementation, luminescence; percent of melanotan II response, DMSO zero; activation, % at 8.9 µM; hit rate 0.98% among 360,000; AID 540308;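 active means activation above a per-plate cutoff, the mean activation of sample wells on that plate plus 3 SD, cut at about 8% in these data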
AHR act – activates the human aryl hydrocarbon receptor | P35869 | AHR-responsive luciferase reporter cells, luminescence | activation, % at 5 µM | hit rate 2.5% among 320,000; in the data active means activation above about 47%
Each line names hits and unclear results; the compound was inactive in the other large screens. Only some compounds are listed: those with a hit (about 4.7% of all), similar ones and a draw of the others.

C/C(=N\Nc1ccc([N+](=O)[O-])cc1)c1ccc(-n2nncc2C)cc1	AHR act 50.0
COC(=O)[C@H]1Cc2c([nH]c3ccccc23)[C@H](c2ccccc2)N1	none
O=C(Nc1nnc(C2CC2)s1)c1n[nH]c(=O)c2ccccc12	AHR act 65.2
O=[N+]([O-])c1cnc(Nc2ccccc2)nc1Nc1ccccc1	none
Cc1ccc(CN2C(=O)C(C)Nc3ncnc(N4CCOCC4)c32)cc1 (centres undefined)	none
Cc1ccc(-n2nnnc2-c2nc3ccccc3s2)cc1	MC4R ag barr 8.7
Cc1noc(C)c1CSCC(=O)Nc1cc(Cl)ccc1N1CCCCC1	none
CC(=O)c1ccc(NS(=O)(=O)c2ccc([N+](=O)[O-])cc2)cc1	none (no result: AHR act)
COC(=O)C1CCN(S(=O)(=O)CCNC(=O)c2cccc(OC)c2)CC1	none
COc1cccc2sc(Nc3nc(-c4ccncc4)cs3)nc12	AHR act 63.7
COc1c(Cl)cc(Cl)cc1C(=O)Nc1ccc(NC(=O)c2cccs2)cc1	MC4R ag barr 9.7
COc1cc2c(cc1NC(=O)C(C)OC(=O)C1CC(=O)N(Cc3ccco3)C1)oc1ccccc12 (centres undefined)	AHR act 54
C/C(=N\Nc1cccc2cccnc12)c1ccc[nH]1	AHR act 51.2
Cc1ccn2c(=S)[nH]nc2c1	none (no result: AHR act)
C=C(CCO)C1=CCN(S(=O)(=O)C(C)(C)C)[C@H]1CCO	none (no result: AHR act)
CC(C)C[C@H](NC(=O)OC(C)(C)C)c1nnc(SCC(=O)Nc2ccc(Br)cc2)o1	MC4R ag barr 8.3
COCCNC(=O)c1c(N)n(CCCn2ccnc2)c2nc3ccccc3nc12	AHR act 52.6
COc1cc(CNCCc2c[nH]c3ccccc23)ccc1OCc1ccc(F)cc1	MC4R ag barr 9.2
COCCNC(=O)C1CCCN(C(=O)c2cc(C)n(C(C)(C)C)n2)CC1 (centres undefined)	none (no result: AHR act)
COc1ccc(SC[C@H](Cc2ccccc2)N2CC[C@@H](NC(=O)OCc3ccccc3)CCC2=O)cc1	none
N#Cc1ccc(NC(=S)N2CCC3CC2c2cc(-c4ccc5c(c4)OCO5)ccc23)cc1 (centres undefined)	none (no result: MC4R antag cAMP, GAA850 FXN act, MC4R ag barr, AHR act)
Cc1ccc(-n2sc3cc(F)ccc3c2=O)c(C)c1	MC4R ag barr 8.8 (no result: AHR act)
CC(=O)Nc1ccc(NC(=O)CCc2nc3sc4c(c3c(=O)[nH]2)CCCC4)cc1	none
CC(=O)N1CCN(C(=O)c2ccco2)CC1	none
CCOC(=O)[C@@H](C)NS(=O)(=O)N(Cc1ccccc1)[C@H](C(=O)OC)C(C)C	none
Cc1ccc2nc(SC(C)C(=O)N3CCOCC3)[nH]c2c1 (centres undefined)	AHR act 49.7
O=C(CSc1nncs1)Nc1nnc(-c2ccccc2)o1	none
Cc1cccc(N2CCN(C(=O)c3cc4c(=O)n(C)c5ccccc5c4n3C)CC2C)c1 (centres undefined)	AHR act 67.9
COC(=O)c1cc(-c2ccc(OC)cc2)on1	none
C=CCN(CC=C)CCOc1ccccc1F	none
COc1ccc(-n2cc(-c3ccccc3)[nH]c2=S)cc1	AHR act 55.1
CN(Cc1ccccc1)N=Nc1ccccc1	none (no result: AHR act)
CCCn1c(=O)[nH]c(=O)c2c1nc(-c1ccc(OC(F)(F)C(F)C(F)(F)F)cc1)n2CCOC (centres undefined)	MC4R ag barr 10.0
CCCc1cc(=O)n2[nH]c(-c3ccccc3)cc2n1	AHR act 72
Cc1ccc(C)c(NC(=O)NCc2ccccn2)c1	none
Cc1c(C(=O)N2CCc3ccccc3C2)oc2ccccc12	AHR act 59
Nc1c(C(=O)N2CCCCCC2)oc2ccccc12	AHR act 73
COc1cc(F)c(C2=CC(=O)C[C@H](c3ccc4c(c3)OCO4)C2)cc1F	none
CCCC1S/C(=N/N=C/c2cccs2)NC1=O (centres undefined)	none
CC(NCC(O)COc1ccc2ccccc2c1)c1ccccc1 (centres undefined)	none
C=CCn1c(O)c(N=NC(=O)OC(C)(C)C)c2ccccc21	none
Cc1ccc(OCC(=O)NN=C2c3ccccc3-c3ccccc32)cc1	MC4R ag barr 8.6
CSc1ncc(Cl)c(C(=O)Nc2cccc(C)c2)n1	AHR act 62
O=S(=O)(c1ccc(-c2nnc(SCc3nnc(-c4ccccc4)o3)o2)cc1)N1CCCC1	none
O=C(NCCSc1c[nH]c2ccccc12)c1ccc2c(c1)OCO2	AHR act 50
CC(=O)N1c2ccccc2N=C(c2ccc3c(c2)OCO3)C1C(=O)NCc1ccccc1 (centres undefined)	none (no result: MC4R antag cAMP, GAA850 FXN act, MC4R ag barr, AHR act)
CSc1ccc(C2C(C(=O)c3ccco3)=C(O)C(=O)N2c2nnc(SC)s2)cc1 (centres undefined)	MC4R antag cAMP 32.9
O=C1CCC2(CCCC2)c2ccccc21	none (no result: AHR act)
O=[N+]([O-])c1ccc(C=NNc2ccccc2)cc1	none (no result: AHR act)
Cc1cn([C@H]2C[C@H](O)[C@@H](CNC(=O)[C@H]3CCC(=O)N3)O2)c(=O)[nH]c1=O	none (no result: AHR act)
CCC1=C(c2ccc(OC)cc2)CCC(C(=O)O)C1C (centres undefined)	none (no result: AHR act)
Cc1ccc(Cn2c(N3CCN(C)CC3)nc3c2c(=O)[nH]c(=O)n3C)cc1	none
COc1cc(NC(=O)c2cccs2)c(OC)cc1NC(=O)c1cccs1	AHR act 57.0
Cc1nc(NCCc2ccccc2)c2oc3ccccc3c2n1	AHR act 64
Cc1ccc(-c2nc(CS(=O)(=O)CC(=O)NCCN3CCOCC3)c(C)o2)cc1	none
COc1ccc(-c2nc3cc(C)c(Br)c(C)n3c2Cc2ccccc2C(F)(F)F)cc1OC	none (no result: MC4R antag cAMP, GAA850 FXN act, MC4R ag barr, AHR act)
CCOc1cc(S(=O)(=O)NC2CCCC2)ccc1Cl	none
COc1ccc(-c2oc3ccccc3c2C#Cc2cncn2C)cc1	AHR act 49
COC(=O)c1ccc(CSc2ncnc3ccccc23)o1	none
COc1ccc(-c2csc(NC(=O)CSc3nc(C)cs3)n2)cc1	none
C=CCNc1nc(NCc2ccccc2)c(C#N)c2c1CN(C)CC2	AHR act 53.6
COc1cc(NCCC(=O)c2cccs2)c(OC)cc1Cl	AHR act 51.1
NC(=O)c1ccsc1NC(=O)COC(=O)/C=C/c1ccc([N+](=O)[O-])cc1	none
CCCCCNc1nc(NCCCO)c(C#N)c2c1CN(C)CC2	AHR act 58.3
CC1Oc2ccc(C#N)cc2N(Cc2ccccc2OC(F)(F)F)C1=O (centres undefined)	none (no result: AHR act)
Cn1c2ccccc2c2cc(C(=O)N3CCN(CCO)CC3)sc21	AHR act 68
COc1cc(NC(=O)c2cc(C)no2)c(OC)cc1Cl	none
